Test results as given in ChEMBL document CHEMBL4715752, “Synthesis and anti-leishmanial evaluation of 1-phenyl-2,3,4,9-tetrahydro-1H-β-carboline derivatives against Leishmania infantum” (Eur J Med Chem, 2016).
≈ marks a conversion by molar mass, not a printed value.

How the values were obtained:
[1] = Selectivity index, ratio of CC50 for mouse splenocytes to IC50 for Leishmania infantum BCN150 amastigotes expressing IFP1.4 infected in BALB/c mouse splenocytes; assay type: toxicity, cell-based; conditions: read-out: Ratio CC50/IC50
[2] = Cytotoxicity against mouse splenocytes by alamar blue assay; assay type: cell-based, Splenocyte
Leishmania infantum [3] = experiment: Antileishmanial activity against Leishmania infantum BCN150 promastigotes expressing IFP1.4 assessed as inhibition of parasite growth by measuring the infrared fluorescence incubated for 48 hrs; assay type: functional, organism-based; conditions: BCN150, 48 h
Method in brief: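 Transgenic infrared-fluorescent L. infantum BCN150 promastigotes in 96-well plates. 200 µL culture per well at 1 × 10^6 with graded compound concentrations (1, 10, 100). Incubated 48 h at 26 °C, then promastigote growth assessed.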

Leishmania infantum [4] = experiment: Antileishmanial activity against Leishmania infantum BCN150 amastigotes expressing IFP1.4 infected in BALB/c mouse splenocytes incubated for 72 hrs by infrared fluorescence imaging analysis; assay type: functional, organism-based; conditions: BCN150, Splenocyte
Method in brief: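 Spleens from female BALB/c mice infected intraperitoneally. Splenocytes washed 3x in PBS and seeded in 384-well plates in RPMI, 20% FCS, 1 mM pyruvate, vitamins, 10 mM HEPES, penicillin/streptomycin. Wells set by fixed IR fluorescence per well, not by cell count. Compounds at various concentrations for 72 h. Fluorescence read at 700 nm on an infrared imager.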

[5] = Selectivity index, ratio of CC50 for mouse splenocytes to IC50 for Leishmania infantum BCN150 promastigotes expressing IFP1.4; assay type: toxicity; conditions: read-out: Ratio CC50/IC50
Leishmania infantum [6] = experiment: Antileishmanial activity against late log phase promastigote stage of Leishmania infantum MHOM/FR/78/LEM75 assessed as inhibition of parasite growth incubated for 48 hrs by hemocytometer counting method; assay type: functional, organism-based; conditions: MHOM/FR/78/LEM75, 48 h

Row | SMILES | selectivity ratio [1] | CC50 [2] | IC50 (Leishmania infantum [3]) | IC50 (Leishmania infantum [4]) | selectivity ratio [5] | IC50 (Leishmania infantum [6])
1 | O=C(CN1CCc2c([nH]c3ccccc23)C1c1ccccc1)Nc1cccc([N+](=O)[O-])c1 (configuration not stated) | > 230 | > 200 µM | > 100 µM | 0.87 µM |  | 
2 | Cc1cccc(NC(=O)CN2CCc3c([nH]c4ccccc34)C2c2ccccc2)c1 (configuration not stated) | > 135 | > 200 µM | 7.63 µM | 1.48 µM | > 26.2 | 
3 | COc1cccc(NC(=O)CN2CCc3c([nH]c4ccccc34)C2c2ccccc2)c1 (configuration not stated) | > 163 | > 200 µM | 14.6 µM | 1.23 µM | > 13.7 | 
4 | Cc1ccccc1NC(=O)CN1CCc2c([nH]c3ccccc23)C1c1ccccc1 (configuration not stated) | > 298 | > 200 µM | 10.4 µM | 0.67 µM | > 19.2 | 
5 | O=C(CN1CCc2c([nH]c3ccccc23)C1c1ccccc1)Nc1ccc([N+](=O)[O-])cc1 (configuration not stated) | > 37.8 | > 200 µM | 8.1 µM | 5.29 µM | > 24.7 | 
6 | Cc1ccc(NC(=O)CN2CCc3c([nH]c4ccccc34)C2c2ccccc2)c(C)c1 (configuration not stated) | > 75.8 | > 200 µM | 16.9 µM | 2.64 µM | > 11.8 | 
7 | O=C(CN1CCc2c([nH]c3ccccc23)C1c1ccccc1)Nc1ccc(F)cc1 (configuration not stated) | > 48.1 | > 200 µM | 15.1 µM | 4.16 µM | > 13.2 | 
8 | COc1ccc(NC(=O)CN2CCc3c([nH]c4ccccc34)C2c2ccccc2)cc1 (configuration not stated) | > 30.9 | > 200 µM | > 100 µM | 6.46 µM |  | 
9 | O=C(CN1CCc2c([nH]c3ccccc23)C1c1ccccc1)Nc1cccc2ccccc12 (configuration not stated) | > 88.9 | > 200 µM | > 100 µM | 2.25 µM |  | 
10 | COc1ccccc1NC(=O)CN1CCc2c([nH]c3ccccc23)C1c1ccccc1 (configuration not stated) | > 37.4 | > 200 µM | 1.99 µM | 5.35 µM | > 100 | 
11 | O=C(CN1CCc2c([nH]c3ccccc23)C1c1ccccc1)Nc1ccccc1 (configuration not stated) | > 119 | > 200 µM | 12.4 µM | 1.68 µM | > 16.2 | 
12 | O=C(CN1CCc2c([nH]c3ccccc23)C1c1ccccc1)Nc1ccc(Cl)cc1 (configuration not stated) | 38.9 | 146 µM | 15.1 µM | 3.75 µM | 9.64 | 
13 | O=C(CN1CCc2c([nH]c3ccccc23)C1c1ccccc1)Nc1cccc(C(F)(F)F)c1 (configuration not stated) | > 99 | > 200 µM | 45.2 µM | 2.02 µM | > 4.43 | 
14 | C/C=C1\CCN2CCc3c([nH]c4ccccc34)[C@H]2[C@@H]1[C@@H](C(=O)OC)[C@H]1NCCc2c1[nH]c1ccccc21 |  |  |  |  |  | 1.56 µg/mL (≈ 3.15 µM)
15 | O=C(CN1CCc2c([nH]c3ccccc23)C1c1ccccc1)Nc1cccc(Cl)c1 (configuration not stated) | > 132 | > 200 µM | 6.68 µM | 1.51 µM | > 29.9 | 
16 | O=C(CN1CCc2c([nH]c3ccccc23)C1c1ccccc1)Nc1ccccc1Cl (configuration not stated) | > 190 | > 200 µM | 20.7 µM | 1.05 µM | > 9.67 | 
17 | Cc1ccc(NC(=O)CN2CCc3c([nH]c4ccccc34)C2c2ccccc2)cc1 (configuration not stated) | > 31.7 | > 200 µM | 19.2 µM | 6.31 µM | > 10.4 | 
18 | C[C@@H]1[C@H](O)[C@@H](C)/C=C/C=C/C=C/C=C/C=C/C=C/C=C/[C@H](O[C@@H]2O[C@H](C)[C@@H](O)[C@H](N)[C@@H]2O)C[C@@H]2O[C@](O)(C[C@@H](O)C[C@@H](O)[C@H](O)CC[C@@H](O)C[C@@H](O)CC(=O)O[C@H]1C)C[C@H](O)[C@H]2C(=O)O [AMPHOTERICIN B] | > 62.5 | > 20 µM |  | 0.32 µM | > 260 | 
